Laboratory results reported in ChEMBL document CHEMBL4342460, “1-(2'-Bromobenzyl)-6,7-dihydroxy-N-methyl-tetrahydroisoquinoline and 1,2-Demethyl-nuciferine as Agonists in Human D2 Dopamine Receptors” (J Nat Prod, 2020).
Active and inactive are the calls of the source. The calls are words filed in the database; no cut-off is given here.

How the values were obtained:
CHO-K1 = test: Displacement of [3H]spiperone from human D4.2 receptor expressed in CHO-K1 cells at 10 uM by radioligand competitive binding analysis relative to control; type: cell-based
How it was run: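 Membranes from CHO-K1 cells stably expressing human D4.2 receptor. Radioligand [3H]-spiperone. Nonspecific binding defined with 25 μM haloperidol. […] Clozapine served as reference competitor. n = 2, mean SEM.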

[1] = Displacement of [3H]spiperone from human D4.2 receptor expressed in CHO-K1 cells by radioligand competitive binding analysis; type: cell-based
How it was run: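 Competition for [3H]-spiperone on membranes from CHO-K1 cells stably expressing human D4.2 receptor, with nonspecific binding set by 25 μM haloperidol. Six concentrations run, from 1 nM to 100 μM or 0.1 nM to 10 μM. Curves fitted to a single-site model, and Ki derived using radioligand concentration and Kd from saturation binding. Clozapine reference. n = 2, mean SEM.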

D(2) dopamine receptor [2] = target: T1, D(2) dopamine receptor (Homo sapiens, UniProt P14416); test: Agonist activity at human D2S receptor expressed in CHOK1 cells assessed as inhibition of forskolin induced cAMP production by measuring Emax for cAMP accumulation at 10 uM preincubated for 10 mins followed by forskolin addition and measured after 5 mins by HTRF assay relative to quinpirole (reference value: 98.8 +/- 0.6%); type: functional, cell-based
How it was run: (§1)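 CHO-K1 cells stably transfected with human D2S cDNA, kept in 500 μg/mL G418. Cells in stimulation buffer with 500 μM IBMX took compound for 10 min at 37 °C, then forskolin (10 μM) for 5 min. Intracellular cAMP read by HTRF. Efficacy is percent of maximal quinpirole response. Basal cAMP from wells lacking compound, quinpirole and forskolin. n = 3−4 independent experiments in triplicate, mean SEM.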

D(3) dopamine receptor = D(3) dopamine receptor (Homo sapiens, UniProt P35462); test: Displacement of [3H]spiperone from human D3 receptor expressed in CHO-K1 cells by radioligand competitive binding analysis; type: cell-based
D(2) dopamine receptor [3] = target: T1, D(2) dopamine receptor; test: Agonist activity at human D2S receptor expressed in CHOK1 cells assessed as inhibition of forskolin induced cAMP production by measuring Emax for cAMP accumulation at 100 uM preincubated for 10 mins followed by forskolin addition and measured after 5 mins by HTRF assay relative to quinpirole; type: functional, cell-based; how it was run: as §1
D(2) dopamine receptor [4] = target: T1, D(2) dopamine receptor; test: Agonist activity at human D2S receptor expressed in CHOK1 cells assessed as inhibition of forskolin induced cAMP production preincubated for 10 mins followed by forskolin addition and measured after 5 mins by HTRF assay relative to control; type: functional, cell-based
D(2) dopamine receptor [5] = target: T1, D(2) dopamine receptor; test: Agonist activity at human D2S receptor expressed in CHOK1 cells assessed as inhibition of forskolin induced cAMP production at 10 uM preincubated for 10 mins followed by forskolin addition and measured after 5 mins in presence of low concentration of quinpirole by HTRF assay; type: functional, cell-based
How it was run: (§2)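 CHO-K1 cells stably transfected with human D2S (short isoform) cDNA. Test compound (10 μM) was added at the same time as quinpirole (10 pM to 100 μM). Cells were in stimulation buffer with 500 μM IBMX for 10 min at 37 °C, then 10 μM forskolin for 5 min. cAMP was read by HTRF, with basal wells lacking all additions. n = 3−4 independent experiments, in triplicate.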

D(2) dopamine receptor [6] = target: T1, D(2) dopamine receptor; test: Antagonist activity at human D2S receptor expressed in CHOK1 cells assessed as suppression of quinpirole-induced inhibition of forskolin induced cAMP production at 10 uM preincubated for 10 mins followed by forskolin addition and measured after 5 mins in presence of 100 nM quinpirole by HTRF assay relative to quinpirole EC50; type: functional, cell-based; how it was run: as §2
D(2) dopamine receptor [7] = target: T1, D(2) dopamine receptor; test: Displacement of [3H]spiperone from human D2S receptor expressed in CHO-K1 cells by radioligand competitive binding analysis; type: cell-based

T1 sequence (P14416 whole entry): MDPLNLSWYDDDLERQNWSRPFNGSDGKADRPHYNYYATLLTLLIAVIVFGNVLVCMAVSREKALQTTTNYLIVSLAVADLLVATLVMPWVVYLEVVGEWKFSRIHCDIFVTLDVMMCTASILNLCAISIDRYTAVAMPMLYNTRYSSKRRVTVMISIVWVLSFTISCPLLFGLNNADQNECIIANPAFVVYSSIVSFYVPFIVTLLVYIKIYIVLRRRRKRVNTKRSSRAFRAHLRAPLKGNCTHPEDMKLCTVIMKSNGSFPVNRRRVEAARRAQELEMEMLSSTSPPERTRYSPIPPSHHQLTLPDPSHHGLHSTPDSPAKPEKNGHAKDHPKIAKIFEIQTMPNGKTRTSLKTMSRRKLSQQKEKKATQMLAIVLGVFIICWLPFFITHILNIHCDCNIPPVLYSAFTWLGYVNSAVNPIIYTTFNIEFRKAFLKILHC
Chain of D(3) dopamine receptor (P35462 whole entry): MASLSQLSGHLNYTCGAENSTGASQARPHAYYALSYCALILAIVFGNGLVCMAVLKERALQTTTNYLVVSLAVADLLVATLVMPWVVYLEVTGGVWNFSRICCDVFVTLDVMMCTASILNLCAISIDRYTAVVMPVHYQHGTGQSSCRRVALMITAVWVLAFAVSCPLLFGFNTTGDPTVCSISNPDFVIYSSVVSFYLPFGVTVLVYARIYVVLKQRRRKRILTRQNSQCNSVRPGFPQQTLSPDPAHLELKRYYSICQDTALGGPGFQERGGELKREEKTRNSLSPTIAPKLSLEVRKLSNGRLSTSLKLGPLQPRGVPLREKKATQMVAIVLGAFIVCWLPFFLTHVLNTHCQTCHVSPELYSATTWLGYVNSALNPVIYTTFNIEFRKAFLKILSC

Structure (SMILES) | inhibition (CHO-K1) | Ki [1] | pKi [1] | Emax (D(2) dopamine receptor [2]) | Activity (D(3) dopamine receptor) | Ki (D(3) dopamine receptor) | Activity [1] | Emax (D(2) dopamine receptor [3]) | EC50 (D(2) dopamine receptor [4]) | Activity (D(2) dopamine receptor [5]) | fold change (FC) (D(2) dopamine receptor [6]) | Ki (D(2) dopamine receptor [7])
CN1CCN(C2=Nc3cc(Cl)ccc3Nc3ccccc32)CC1 [CLOZAPINE] | 96% | 56.9 nM | 7.25 | – | – | – | – | – | – | – | – | –
CN1CCc2cc(O)c(O)c3c2C1Cc1ccccc1-3 (stereo not drawn) | 73% | 551 nM | 6.26 | 50.7% | Dose-dependent effect | 838 nM | Dose-dependent effect | 92.7% | – | – | – | –
CN1CCc2cc(O)c(O)cc2C1Cc1ccccc1Br (stereo not drawn) | 96% | 13.8 nM | 7.86 | 31.9% | Dose-dependent effect | 197 nM | Dose-dependent effect | 48.4% | 2950 nM | Active | 35 | 286 nM
